In general, Ki refers to the dissociation constant of the complex between target and ligand, obtained from inhibition or displacement. Broadly, the IC50 is the point on the concentration scale where inhibition reaches its midpoint.

Test [1] addresses P2Y purinoceptor 12 (Homo sapiens, UniProt Q9H244). Briefly: Displacement of [33P]ADP from human recombinant P2Y12 receptor expressed in CHO cells. It counts as cell-based. The method, boiled down: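 Washed membranes from CHO cells expressing synthetic human P2Y12, incubated 1 h at room temperature with 0.2 nM 33P-MeSADP in 50 mM Tris/100 mM NaCl/1 mM EDTA. Compound was tested as a 7-point 3-fold series in triplicate. Nonspecific binding was defined with 300 nM 2-MeSADP, followed by filtration.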

Test [2] is described as follows: Antiplatelet aggregation activity against adenosine diphosphate-induced human platelet rich plasma assessed as inhibition of platelet aggregation by turbidimetric method. Conditions: Homo sapiens, Platelet, Plasma. It counts as functional. In short, it runs like this:
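Human PRP, prepared by two-step centrifugation and adjusted to 330 000 platelets/μL with PPP. Compound was preincubated 5 min at 37 °C in 0.5% DMSO, then 20 μM ADP was added. OD626 was read kinetically for 15 min at 37 °C with mixing between reads.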

In test [3] the test system is Platelet. The test is described as follows: Relative potency, ratio of IC50 for drug to IC50 for AZD-6140 for platelet aggregation in human platelet rich plasma. The test is classed as functional.

Chain of P2Y purinoceptor 12 (Q9H244 whole entry): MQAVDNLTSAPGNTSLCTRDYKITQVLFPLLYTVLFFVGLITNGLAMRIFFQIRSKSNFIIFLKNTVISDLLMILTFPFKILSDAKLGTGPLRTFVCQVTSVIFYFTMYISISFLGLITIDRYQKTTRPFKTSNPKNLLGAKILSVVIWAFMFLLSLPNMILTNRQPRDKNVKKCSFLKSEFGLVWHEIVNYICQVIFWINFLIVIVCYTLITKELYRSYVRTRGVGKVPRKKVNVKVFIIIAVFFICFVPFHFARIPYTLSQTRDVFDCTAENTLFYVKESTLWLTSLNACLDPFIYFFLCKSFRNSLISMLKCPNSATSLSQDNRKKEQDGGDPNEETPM

As to `CCCCOC(=O)N1CCN(C(=O)[C@H](CCC(=O)O)NC(=O)c2cc(OC(=O)N(C)CC3CCOCC3)cc(-c3ccccc3)n2)CC1`, the Ki in test [1] was 0.0015 µM. Also, the half-inhibitory concentration (IC50) in test [2] is 0.59 µM. Further, the “Ratio IC50” value in test [3] is reported as 0.87.
Consider `CCCCCCOC(=O)N1CCN(C(=O)[C@H](CCC(=O)O)NC(=O)c2cc(OCC3CCNCC3)cc(-c3ccccc3)n2)CC1`, for which the inhibition constant Ki in test [1] was 0.0045 µM. In addition, the IC50 in test [2] stood at 0.64 µM. Moreover, the “Ratio IC50” value in test [3] is 1.3.
On to `CCCCOC(=O)N1CCN(C(=O)[C@H](CCC(=O)O)NC(=O)c2cc(OCC3CCN(CCOC)CC3)cc(-c3ccccc3)n2)CC1`, for which the inhibitory constant (Ki) in test [1] is 0.0053 µM. Also, the IC50 in test [2] is 0.62 µM. Moreover, the “Ratio IC50” value in test [3] was found to be 0.53.
For the compound `CCCCOC(=O)N1CCN(C(=O)[C@H](CCC(=O)O)NC(=O)c2cc(O)cc(-c3ccccc3)n2)CC1`, the Ki in test [1] worked out at 0.031 µM. Moreover, in test [2], the IC50 came to 8.8 µM. In addition, the “Ratio IC50” value in test [3] was 9.7.
With `CCOC(=O)N1CCN(C(=O)[C@H](CCC(=O)O)NC(=O)c2cc(OCCCCO)cc(-c3ccccc3)n2)CC1`, the Ki in test [1] worked out at 0.132 µM. In addition, in test [2], the IC50 came to 13 µM. In test [3], the “Ratio IC50” value amounted to 13.
Turning to `CCCCCOC(=O)N1CCN(C(=O)[C@H](CCC(=O)O)NC(=O)c2cc(C(=O)N3CCN(C(C)=O)CC3)cc(-c3ccccc3)n2)CC1`, in test [1], the inhibition constant (Ki) was 0.0017 µM. Besides, the half-maximal inhibitory concentration (IC50) in test [2] was determined as 0.32 µM. For the same compound, the “Ratio IC50” value in test [3] came to 0.48.
On to `CCCCOC(=O)N1CCN(C(=O)[C@H](CCC(=O)O)NC(=O)c2cc(OCC3CCN(C(=O)C(F)(F)F)CC3)cc(-c3ccccc3)n2)CC1`, for which, in test [1], the inhibitory constant (Ki) came to 0.01 µM. Also, in test [2], the IC50 was determined as 3 µM. The “Ratio IC50” value in test [3] is 2.8.
The matching figures for `CCCOc1cc(C(=O)N[C@@H](CCC(=O)O)C(=O)N2CCN(C(=O)OCC)CC2)nc(-c2ccccc2)c1`: 0.12 µM, 36 µM and 46.
For `CCCCOC(=O)N1CCN(C(=O)[C@H](CCC(=O)O)NC(=O)c2cc(OCCCC)cc(-c3ccccc3)n2)CC1`, in test [1], the inhibition constant Ki was 0.035 µM. The IC50 in test [2] worked out at 27 µM. The “Ratio IC50” value in test [3] came to 18.
`CCCCCOC(=O)N1CCN(C(=O)[C@H](CCC(=O)O)NC(=O)c2cc(C(=O)NCCC)cc(-c3ccccc3)n2)CC1`: the Ki in test [1] was found to be 0.011 µM. In addition, in test [2], the IC50 amounted to 12 µM. In addition, the “Ratio IC50” value in test [3] turned out to be 20.
As for `CCCCCOC(=O)N1CCN(C(=O)[C@H](CCC(=O)O)NC(=O)c2cc(N3CCC(OC)CC3)cc(-c3ccccc3)n2)CC1`, the Ki in test [1] was determined as 0.015 µM. For the same compound, in test [2], the IC50 amounted to 3.9 µM. The “Ratio IC50” value in test [3] stood at 3.
On to `CCCCOC(=O)N1CCN(C(=O)[C@H](CCC(=O)O)NC(=O)c2cc(N3CCC(NC)CC3)cc(-c3ccccc3)n2)CC1`, for which the Ki in test [1] turned out to be 0.0027 µM. Besides, in test [2], the IC50 worked out at 1.2 µM. Further, the “Ratio IC50” value in test [3] is recorded as 0.86.
In the case of `CCCCOC(=O)N1CCN(C(=O)[C@H](CCC(=O)O)NC(=O)c2cc(OC(=O)N(C)C)cc(-c3ccccc3)n2)CC1`, the Ki in test [1] amounted to 0.002 µM. Further, the IC50 in test [2] was 1.1 µM. Moreover, in test [3], the “Ratio IC50” value is given as 1.1.
The matching figures for `CCCCOC(=O)N1CCN(C(=O)[C@H](CCC(=O)O)NC(=O)c2cc(OCC3CCOCC3)cc(-c3ccccc3)n2)CC1`: 0.011 µM, 2.3 µM and 3.6.
The matching figures for `CCOC(=O)N1CCN(C(=O)[C@H](CCC(=O)O)NC(=O)c2cc(OCc3ccccc3)cc(-c3ccccc3)n2)CC1`: 0.028 µM, 31 µM and 42.
The matching figures for `CCCCOC(=O)N1CCN(C(=O)[C@H](CCC(=O)O)NC(=O)c2cc(OCCCOC)cc(-c3ccccc3)n2)CC1`: 0.0059 µM, 2.2 µM and 3.9.
As for `CCCCCOC(=O)N1CCN(C(=O)[C@H](CCC(=O)O)NC(=O)c2cc(C(=O)N(C)CCCC)cc(-c3ccccc3)n2)CC1`, in test [1], the Ki came out at 0.0058 µM. Moreover, in test [2], the IC50 worked out at 1.8 µM. The “Ratio IC50” value in test [3] was 3.3.
With `CCCCCOC(=O)N1CCN(C(=O)[C@H](CCC(=O)O)NC(=O)c2cc(C(=O)N(C)C3CCN(C)CC3)cc(-c3ccccc3)n2)CC1`, the Ki in test [1] came to 0.011 µM. Also, the IC50 in test [2] was determined as 0.35 µM. For the same compound, the “Ratio IC50” value in test [3] was found to be 0.83.
Take `CCCCCOC(=O)N1CCN(C(=O)[C@H](CCC(=O)O)NC(=O)c2cc(CCCO)cc(-c3ccccc3)n2)CC1`: the inhibitory constant (Ki) in test [1] was 0.0038 µM. Besides, the half-inhibitory concentration (IC50) in test [2] was determined as 1.9 µM. In addition, the “Ratio IC50” value in test [3] stood at 2.6.
The matching figures for `CCCCOC(=O)N1CCN(C(=O)[C@H](CCC(=O)O)NC(=O)c2cc(OC3CCN(CCOC)CC3)cc(-c3ccccc3)n2)CC1`: 0.0094 µM, 1.2 µM and 1.1.
On to `CCCCCCOC(=O)N1CCN(C(=O)[C@H](CCC(=O)O)NC(=O)c2cc(N3CCC(N4CCCC4)CC3)cc(-c3ccccc3)n2)CC1`, for which the Ki in test [1] amounted to 0.0026 µM. In addition, the IC50 in test [2] came to 1.2 µM. In addition, in test [3], the “Ratio IC50” value amounted to 2.3.
The matching figures for `CCCCCCOC(=O)N1CCN(C(=O)[C@H](CCC(=O)O)NC(=O)c2cc(OCCOC)cc(-c3ccccc3)n2)CC1`: 0.014 µM, 8.3 µM and 7.1.
For `CCCCCOC(=O)N1CCN(C(=O)[C@H](CCC(=O)O)NC(=O)c2cc(OC3CCN(C(=O)C(F)(F)F)CC3)cc(-c3ccccc3)n2)CC1`, in that order: 0.019 µM, 4.7 µM and 4.4.
In the case of `CCCCOC(=O)N1CCN(C(=O)[C@H](CCC(=O)O)NC(=O)c2cc(OCC3CCN(C)CC3)cc(-c3ccccc3)n2)CC1`, the inhibitory constant (Ki) in test [1] came to 0.0025 µM. For the same compound, the IC50 in test [2] was 0.24 µM. Moreover, the “Ratio IC50” value in test [3] was 0.38.
In the case of `CCCCOC(=O)N1CCN(C(=O)[C@H](CCC(=O)O)NC(=O)c2cc(OCCCO)cc(-c3ccccc3)n2)CC1`, in test [1], the Ki worked out at 0.0069 µM. Moreover, the IC50 in test [2] was 2.9 µM. Also, in test [3], the “Ratio IC50” value is 5.1.
The matching figures for `CCCCOC(=O)N1CCN(C(=O)[C@H](CCC(=O)O)NC(=O)c2cc(OC3CCNC3)cc(-c3ccccc3)n2)CC1` (stereo not given in full): 0.0037 µM, 2.6 µM and 1.3.
The matching figures for `CCCCCCOC(=O)N1CCN(C(=O)[C@H](CCC(=O)O)NC(=O)c2cc(N3CCC(N)CC3)cc(-c3ccccc3)n2)CC1`: 0.0033 µM, 2.4 µM and 3.4.
Take `CCCCCOC(=O)N1CCN(C(=O)[C@H](CCC(=O)O)NC(=O)c2cc(C(=O)NC)cc(-c3ccccc3)n2)CC1`: the Ki in test [1] was determined as 0.01 µM. Moreover, the concentration for half-maximal inhibition (IC50) in test [2] was determined as 6.8 µM. The “Ratio IC50” value in test [3] is on record as 9.7.
For `CCCCCOC(=O)N1CCN(C(=O)[C@H](CCC(=O)O)NC(=O)c2cc(CCC(=O)N(C)C)cc(-c3ccccc3)n2)CC1`, in that order: 0.0021 µM, 2.9 µM and 2.7.
As to `CCCCCOC(=O)N1CCN(C(=O)[C@H](CCC(=O)O)NC(=O)c2cc(NC(=O)N3CCN(C)CC3)cc(-c3ccccc3)n2)CC1`, in test [1], the Ki was found to be 0.0032 µM. For the same compound, the IC50 in test [2] was found to be 11 µM. The “Ratio IC50” value in test [3] came to 7.2.
The matching figures for `CCCCOC(=O)N1CCN(C(=O)[C@H](CCC(=O)O)NC(=O)c2cc(OCC3CCNCC3)cc(-c3ccccc3)n2)CC1`: 0.0042 µM, 0.21 µM and 0.37.
`CCCCCOC(=O)N1CCN(C(=O)[C@H](CCC(=O)O)NC(=O)c2cc(OC(=O)N(C)C)cc(-c3ccccc3)n2)CC1`: the Ki in test [1] was found to be 0.0055 µM. The IC50 in test [2] worked out at 2.9 µM. Besides, the “Ratio IC50” value in test [3] was 1.7.
The matching figures for `CCCCCOC(=O)N1CCN(C(=O)[C@H](CCC(=O)O)NC(=O)c2cc(OCC)cc(-c3ccccc3)n2)CC1`: 0.0079 µM, 17 µM and 23.
For `CCCCOC(=O)N1CCN(C(=O)[C@H](CCC(=O)O)NC(=O)c2cc(OCC3CCCNC3)cc(-c3ccccc3)n2)CC1` (stereo not given in full), in that order: 0.0037 µM, 1.2 µM and 0.57.
The matching figures for `CCCCCOC(=O)N1CCN(C(=O)[C@H](CCC(=O)O)NC(=O)c2cc(OCC3CCN(C(C)=O)CC3)cc(-c3ccccc3)n2)CC1`: 0.0013 µM, 1.3 µM and 1.8.
Consider `CCCCCOC(=O)N1CCN(C(=O)[C@H](CCC(=O)O)NC(=O)c2cc(CCC(=O)N3CCOCC3)cc(-c3ccccc3)n2)CC1`, for which, in test [1], the Ki came out at 0.0037 µM. Also, the IC50 in test [2] stood at 3.1 µM. For the same compound, the “Ratio IC50” value in test [3] is 2.4.
The matching figures for `CCCCCOC(=O)N1CCN(C(=O)[C@H](CCC(=O)O)NC(=O)c2cc(C(=O)N(C)CC)cc(-c3ccccc3)n2)CC1`: 0.0026 µM, 0.58 µM and 1.3.
The matching figures for `CCCCCOC(=O)N1CCN(C(=O)[C@H](CCC(=O)O)NC(=O)c2cc(C(=O)N3CCN(C)CC3)cc(-c3ccccc3)n2)CC1`: 0.0058 µM, 0.53 µM and 0.72.
For `CCCCCOC(=O)N1CCN(C(=O)[C@H](CCC(=O)O)NC(=O)c2cc(NC(=O)OCC3CCNCC3)cc(-c3ccccc3)n2)CC1`, the Ki in test [1] came to 0.0017 µM. Moreover, the concentration for half-maximal inhibition (IC50) in test [2] worked out at 5.8 µM. For the same compound, the “Ratio IC50” value in test [3] is 3.7.
With `CCCCCOC(=O)N1CCN(C(=O)[C@H](CCC(=O)O)NC(=O)c2cc(OCCN)cc(-c3ccccc3)n2)CC1`, in test [1], the Ki worked out at 0.0088 µM. Further, the concentration for half-maximal inhibition (IC50) in test [2] is 2.4 µM. Further, the “Ratio IC50” value in test [3] was 3.

(Values after ChEMBL document CHEMBL1157562, “Piperazinyl glutamate pyridines as potent orally bioavailable P2Y12 antagonists for inhibition of platelet aggregation” (J Med Chem, 2010).)
